According to the M2OR odorant receptor database:
Residue numbers refer to the chain shown, from its start.

Tests used:
Settings in all cases: stereoisomer not certain
[1] = system: T1, O51F1
T1 sequence (whole entry): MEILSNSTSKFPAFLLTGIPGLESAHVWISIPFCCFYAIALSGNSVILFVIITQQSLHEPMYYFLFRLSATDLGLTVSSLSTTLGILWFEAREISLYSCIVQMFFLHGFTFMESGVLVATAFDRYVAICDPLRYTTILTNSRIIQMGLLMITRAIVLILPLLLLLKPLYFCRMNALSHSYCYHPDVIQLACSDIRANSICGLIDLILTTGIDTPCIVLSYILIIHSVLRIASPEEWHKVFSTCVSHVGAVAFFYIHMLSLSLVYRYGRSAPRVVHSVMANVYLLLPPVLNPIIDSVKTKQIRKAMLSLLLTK
In short: (§1)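 Assay methods differ from source to source, frequently being transient luciferase assays in mammalian cell lines. For each receptor–molecule pair, the label responsive (active) applies when the original authors judged the measured signal statistically different from baseline, and non-responsive (inactive) applies otherwise.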

[2] = system: T2, O51F1; remark: listed apart in the source
T2 sequence (whole entry): T1 sequence (whole entry) with A13T
In short: as §1

[3] = system: T3, O51F2 Y341S
T3 sequence (whole entry): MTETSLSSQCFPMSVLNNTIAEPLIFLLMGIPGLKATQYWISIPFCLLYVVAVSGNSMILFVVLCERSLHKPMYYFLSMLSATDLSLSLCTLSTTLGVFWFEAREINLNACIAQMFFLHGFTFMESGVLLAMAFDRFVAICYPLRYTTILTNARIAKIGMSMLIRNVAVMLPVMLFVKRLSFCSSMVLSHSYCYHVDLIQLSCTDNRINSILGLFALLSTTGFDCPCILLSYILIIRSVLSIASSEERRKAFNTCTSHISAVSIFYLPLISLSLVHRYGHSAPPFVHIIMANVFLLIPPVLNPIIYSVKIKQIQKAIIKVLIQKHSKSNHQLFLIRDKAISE
In short: as §1

[4] = system: T4, O51G1
T4 sequence (whole entry): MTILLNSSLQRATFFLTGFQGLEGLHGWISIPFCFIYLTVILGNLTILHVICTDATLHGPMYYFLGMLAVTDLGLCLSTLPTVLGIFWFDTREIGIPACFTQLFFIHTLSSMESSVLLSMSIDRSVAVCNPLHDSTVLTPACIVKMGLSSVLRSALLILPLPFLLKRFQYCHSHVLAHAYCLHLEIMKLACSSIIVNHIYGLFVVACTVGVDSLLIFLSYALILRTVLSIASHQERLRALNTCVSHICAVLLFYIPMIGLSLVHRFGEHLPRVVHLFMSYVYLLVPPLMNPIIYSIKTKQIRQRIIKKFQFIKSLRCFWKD
In short: as §1

[5] = system: T5, O51I1 V164L
T5 sequence (whole entry): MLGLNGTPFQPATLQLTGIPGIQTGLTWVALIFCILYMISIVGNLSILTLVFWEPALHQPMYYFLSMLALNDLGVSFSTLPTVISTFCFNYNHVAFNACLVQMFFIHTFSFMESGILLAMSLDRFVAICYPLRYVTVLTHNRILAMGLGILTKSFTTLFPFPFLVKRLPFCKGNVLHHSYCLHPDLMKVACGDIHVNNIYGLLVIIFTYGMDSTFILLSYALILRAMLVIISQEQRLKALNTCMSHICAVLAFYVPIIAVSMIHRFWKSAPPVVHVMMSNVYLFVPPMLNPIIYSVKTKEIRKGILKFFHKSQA
In short: as §1

[6] = system: T6, O51J1 R75H I202V
T6 sequence (whole entry): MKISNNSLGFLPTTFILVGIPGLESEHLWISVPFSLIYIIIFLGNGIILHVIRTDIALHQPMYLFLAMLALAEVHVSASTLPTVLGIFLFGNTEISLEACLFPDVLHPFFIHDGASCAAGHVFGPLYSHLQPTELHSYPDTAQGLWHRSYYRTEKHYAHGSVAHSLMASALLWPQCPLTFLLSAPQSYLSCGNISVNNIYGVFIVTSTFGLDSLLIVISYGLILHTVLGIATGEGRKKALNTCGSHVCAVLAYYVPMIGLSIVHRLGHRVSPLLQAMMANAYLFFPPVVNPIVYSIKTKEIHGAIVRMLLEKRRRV
In short: as §1

[7] = system: T7, O51L1
T7 sequence (whole entry): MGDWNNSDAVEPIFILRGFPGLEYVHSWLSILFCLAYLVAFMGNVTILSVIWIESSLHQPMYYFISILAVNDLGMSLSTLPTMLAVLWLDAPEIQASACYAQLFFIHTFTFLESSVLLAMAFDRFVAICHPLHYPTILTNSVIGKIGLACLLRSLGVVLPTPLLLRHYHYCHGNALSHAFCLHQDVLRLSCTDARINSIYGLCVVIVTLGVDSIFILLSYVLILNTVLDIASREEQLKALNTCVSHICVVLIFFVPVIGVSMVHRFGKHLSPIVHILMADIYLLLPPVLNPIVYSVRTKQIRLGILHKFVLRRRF
In short: as §1

[8] = system: T8, O51T1
T8 sequence (whole entry): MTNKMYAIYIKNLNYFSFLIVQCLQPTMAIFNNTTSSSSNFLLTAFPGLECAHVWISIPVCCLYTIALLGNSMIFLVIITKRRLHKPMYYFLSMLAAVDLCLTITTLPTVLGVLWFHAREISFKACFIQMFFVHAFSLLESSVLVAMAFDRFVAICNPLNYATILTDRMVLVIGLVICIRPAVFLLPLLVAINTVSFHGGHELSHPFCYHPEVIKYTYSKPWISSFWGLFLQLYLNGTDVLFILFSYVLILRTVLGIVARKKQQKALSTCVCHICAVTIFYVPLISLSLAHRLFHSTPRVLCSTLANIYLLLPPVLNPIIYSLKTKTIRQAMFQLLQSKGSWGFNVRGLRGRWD
In short: as §1

[9] = system: T9, O51V1 L36F N51T G96W
T9 sequence (whole entry): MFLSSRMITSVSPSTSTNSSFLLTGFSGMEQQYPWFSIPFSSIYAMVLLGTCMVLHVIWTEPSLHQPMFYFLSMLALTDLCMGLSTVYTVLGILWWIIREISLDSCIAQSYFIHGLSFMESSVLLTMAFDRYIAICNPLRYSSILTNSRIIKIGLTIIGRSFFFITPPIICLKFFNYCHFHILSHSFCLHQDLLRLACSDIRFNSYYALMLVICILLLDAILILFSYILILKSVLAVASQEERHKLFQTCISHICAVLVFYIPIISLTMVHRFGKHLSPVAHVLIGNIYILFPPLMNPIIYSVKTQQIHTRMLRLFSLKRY
In short: as §1

[10] = system: T10, O52A1
T10 sequence (whole entry): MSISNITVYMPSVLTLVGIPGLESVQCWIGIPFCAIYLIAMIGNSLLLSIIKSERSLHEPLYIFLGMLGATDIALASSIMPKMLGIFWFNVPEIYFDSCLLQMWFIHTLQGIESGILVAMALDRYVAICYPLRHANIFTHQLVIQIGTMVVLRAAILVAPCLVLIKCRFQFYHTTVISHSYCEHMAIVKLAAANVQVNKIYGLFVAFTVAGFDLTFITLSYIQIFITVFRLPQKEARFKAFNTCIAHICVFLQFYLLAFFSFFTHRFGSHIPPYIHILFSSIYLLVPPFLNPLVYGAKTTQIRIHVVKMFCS
In short: as §1

[11] = system: T11, O52B6 V288I
T11 sequence (whole entry): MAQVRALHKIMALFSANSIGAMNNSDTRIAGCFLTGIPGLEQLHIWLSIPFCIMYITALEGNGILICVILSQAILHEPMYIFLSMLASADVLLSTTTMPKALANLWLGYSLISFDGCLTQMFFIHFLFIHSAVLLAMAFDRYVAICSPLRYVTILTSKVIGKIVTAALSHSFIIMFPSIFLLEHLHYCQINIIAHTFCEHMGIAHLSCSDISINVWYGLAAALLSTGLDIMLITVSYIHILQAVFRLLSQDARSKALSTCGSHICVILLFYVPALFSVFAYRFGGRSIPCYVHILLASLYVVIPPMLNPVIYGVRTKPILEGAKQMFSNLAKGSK
In short: as §1

[12] = system: O52E2 R264C
In short: as §1

[13] = system: O52E4
In short: as §1

[14] = system: O52E5
In short: as §1

[15] = system: O52E8
In short: as §1

[16] = system: T12, O52H1 A89T H130R C242R
T12 sequence (whole entry): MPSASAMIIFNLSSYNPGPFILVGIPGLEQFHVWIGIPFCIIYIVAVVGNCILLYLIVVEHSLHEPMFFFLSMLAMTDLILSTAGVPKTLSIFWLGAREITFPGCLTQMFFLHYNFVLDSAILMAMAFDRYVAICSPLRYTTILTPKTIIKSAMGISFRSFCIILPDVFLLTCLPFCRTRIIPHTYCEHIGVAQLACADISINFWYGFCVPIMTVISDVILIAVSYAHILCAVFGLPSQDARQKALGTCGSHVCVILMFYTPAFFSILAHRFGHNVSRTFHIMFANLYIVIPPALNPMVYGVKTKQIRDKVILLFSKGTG
In short: as §1

[17] = system: T13, O52H1 H130R C242R
T13 sequence (whole entry): T12 sequence (whole entry) with T89A
In short: as §1

[18] = system: T14, O52H1
T14 sequence (whole entry): T12 sequence (whole entry) with T89A, R130H, R242C
In short: as §1

[19] = system: T15, O52I2 I74L
T15 sequence (whole entry): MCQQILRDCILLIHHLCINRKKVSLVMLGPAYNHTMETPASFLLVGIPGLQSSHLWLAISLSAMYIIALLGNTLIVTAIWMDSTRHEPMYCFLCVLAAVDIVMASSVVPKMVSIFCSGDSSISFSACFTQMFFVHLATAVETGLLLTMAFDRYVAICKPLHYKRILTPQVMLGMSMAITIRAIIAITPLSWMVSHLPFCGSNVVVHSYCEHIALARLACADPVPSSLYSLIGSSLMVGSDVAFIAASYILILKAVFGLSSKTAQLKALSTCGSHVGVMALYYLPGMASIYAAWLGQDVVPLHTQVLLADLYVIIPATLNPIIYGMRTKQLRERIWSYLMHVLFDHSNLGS
In short: as §1

Measured: odorant receptor agonist call

Chain of O52E2 R264C (as listed by the source, stated change not applied): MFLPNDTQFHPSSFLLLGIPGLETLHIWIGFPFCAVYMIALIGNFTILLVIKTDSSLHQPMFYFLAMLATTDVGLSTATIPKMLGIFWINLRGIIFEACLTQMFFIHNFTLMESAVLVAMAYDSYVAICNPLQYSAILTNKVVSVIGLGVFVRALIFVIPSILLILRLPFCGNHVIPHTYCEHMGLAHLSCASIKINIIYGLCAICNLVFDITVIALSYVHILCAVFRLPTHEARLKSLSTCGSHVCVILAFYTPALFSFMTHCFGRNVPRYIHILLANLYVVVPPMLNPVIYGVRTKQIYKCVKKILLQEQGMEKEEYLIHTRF
Chain of O52E8 (as listed by the source): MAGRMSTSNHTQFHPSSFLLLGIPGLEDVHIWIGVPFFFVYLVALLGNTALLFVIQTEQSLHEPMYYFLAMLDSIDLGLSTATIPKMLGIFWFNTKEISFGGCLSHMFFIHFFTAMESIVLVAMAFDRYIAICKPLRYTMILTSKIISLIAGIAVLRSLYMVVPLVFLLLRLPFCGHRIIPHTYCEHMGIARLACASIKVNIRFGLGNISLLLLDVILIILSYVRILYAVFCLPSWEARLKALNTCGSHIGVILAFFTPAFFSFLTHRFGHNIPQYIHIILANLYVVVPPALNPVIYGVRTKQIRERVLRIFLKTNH
Chain of O52E4 (as listed by the source): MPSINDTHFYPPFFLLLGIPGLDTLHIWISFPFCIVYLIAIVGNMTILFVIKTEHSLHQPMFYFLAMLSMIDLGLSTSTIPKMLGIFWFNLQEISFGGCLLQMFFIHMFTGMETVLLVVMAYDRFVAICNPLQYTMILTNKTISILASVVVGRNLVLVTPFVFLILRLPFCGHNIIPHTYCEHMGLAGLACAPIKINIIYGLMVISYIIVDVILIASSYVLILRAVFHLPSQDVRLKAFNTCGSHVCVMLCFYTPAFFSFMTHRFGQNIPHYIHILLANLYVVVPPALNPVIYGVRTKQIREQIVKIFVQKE
Chain of O52E5 (as listed by the source): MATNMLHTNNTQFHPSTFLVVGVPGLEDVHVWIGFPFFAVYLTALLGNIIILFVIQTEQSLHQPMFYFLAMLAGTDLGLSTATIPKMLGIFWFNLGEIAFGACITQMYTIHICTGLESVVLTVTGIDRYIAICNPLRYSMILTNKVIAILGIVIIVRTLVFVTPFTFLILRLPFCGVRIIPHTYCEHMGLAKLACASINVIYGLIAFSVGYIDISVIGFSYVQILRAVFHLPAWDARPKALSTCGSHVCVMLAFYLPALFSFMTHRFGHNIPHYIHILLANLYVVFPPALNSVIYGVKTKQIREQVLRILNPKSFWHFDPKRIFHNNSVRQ

CCC1OC(=O)C(O)=C1C (stereo unspecified)
inactive: all assays above

Cc1cnc(C)c(C)n1
inactive: all assays above

CC1CCCCCCCCCCCCC(=O)C1 (stereo unspecified)
inactive: [15] | [18]

CC1=C(O)C(=O)OC1C (stereo unspecified)
inactive: all assays above

CCCCCCC=CCCC=O
not listed: [2] | [8] | [14]
inactive: all other assays above

CCCCC(S)C(C)CO (stereo unspecified)
inactive: [15] | [18]

CCCCCC(=O)C(C)C(C)=O (stereo unspecified)
inactive: [15] | [18]

CCCCCC1CCCC(=O)O1 (stereo unspecified)
inactive: [15] | [18]
